Data on 2 molecules can be found in ChEMBL document CHEMBL1145326, “Antimycobacterial agents. Novel diarylpyrrole derivatives of BM212 endowed with high activity toward Mycobacterium tuberculosis and low cytotoxicity” (2006).

The term MIC denotes the lowest concentration found to suppress growth.

What all share (type): functional
Test [1] has as its system Mycobacterium tuberculosis. The test can be described thus: Antibacterial activity against multi drug resistant Mycobacterium tuberculosis 326/04 isolate. A digest of the protocol: (§1)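 MIC against clinical MTB isolates by the macrodilution broth method in Middlebrook broth enriched with 10% ADC. Values are in µg/mL.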
The test system of test [2] is Mycobacterium tuberculosis. Description: Antibacterial activity against multi drug resistant Mycobacterium tuberculosis 134/02 isolate. A digest of the protocol:
as §1

The subject of test [3] is Mycobacterium tuberculosis. The test can be described thus: Antibacterial activity against multi drug resistant Mycobacterium tuberculosis 482/98 isolate. The essentials:
as §1

The subject of test [4] is Mycobacterium tuberculosis. The test can be described thus: Antibacterial activity against multi drug resistant Mycobacterium tuberculosis 520/98 isolate. The essentials:
as §1

Test [5] relates to Mycobacterium tuberculosis. Description: Antibacterial activity against multi drug resistant Mycobacterium tuberculosis 275/05 isolate. A digest of the protocol:
as §1

Test [6] concerns Mycobacterium tuberculosis. The test can be described thus: Antibacterial activity against multi drug resistant Mycobacterium tuberculosis 586/98 isolate. The essentials: as §1
The test system of test [7] is Mycobacterium tuberculosis. The test can be described thus: Antibacterial activity against multi drug resistant Mycobacterium tuberculosis 149/03 isolate. The essentials:
as §1

The subject of test [8] is Mycobacterium tuberculosis. Description: Antibacterial activity against multi drug resistant Mycobacterium tuberculosis 421/96 isolate. The essentials:
as §1

In test [9] the test system is Mycobacterium tuberculosis. The test can be described thus: Antibacterial activity against multi drug resistant Mycobacterium tuberculosis 296/04 isolate. A digest of the protocol:
as §1

The subject of test [10] is Mycobacterium tuberculosis. Description: Antibacterial activity against multi drug resistant Mycobacterium tuberculosis 158/97 isolate. A digest of the protocol: as §1
Test [11] relates to Mycobacterium tuberculosis. The test can be described thus: Antibacterial activity against multi drug resistant Mycobacterium tuberculosis 43/05 isolate. A digest of the protocol: as §1

≈ marks a conversion by molar mass, not a printed value.

As for `Cc1ccc(-c2cc(CN3CCSCC3)c(C)n2-c2ccc(F)cc2)cc1`, the minimal inhibitory concentration (MIC) in test [1] is 32 µg/mL (≈ 84.1 µM); in test [2], 0.5 µg/mL (≈ 1.31 µM); in test [3], 0.5 µg/mL (≈ 1.31 µM); in test [4], 0.5 µg/mL (≈ 1.31 µM); in [5], 0.5 µg/mL (≈ 1.31 µM); in test [6], 0.5 µg/mL (≈ 1.31 µM). For the same molecule, the minimum inhibitory concentration (MIC) in test [7], in test [8], in [9], in test [10] and in test [11] was 0.5 µg/mL (≈ 1.31 µM) throughout.
`Cc1c(CN2CCSCC2)cc(-c2ccc(F)cc2)n1-c1ccccc1F`: the minimal inhibitory concentration (MIC) is > 32 µg/mL in test [1]; 2 µg/mL (≈ 5.2 µM) in test [2]; 2 µg/mL (≈ 5.2 µM) in [3]; 2 µg/mL (≈ 5.2 µM) in test [4]; 2 µg/mL (≈ 5.2 µM) in test [5]; 2 µg/mL (≈ 5.2 µM) in test [6]. Also, the minimum inhibitory concentration (MIC) turned out to be 2 µg/mL (≈ 5.2 µM) in test [7]; 2 µg/mL (≈ 5.2 µM) in [8]; 2 µg/mL (≈ 5.2 µM) in [9]; 0.5 µg/mL (≈ 1.3 µM) in [10]; 0.5 µg/mL (≈ 1.3 µM) in test [11].
